Measurements reported in ChEMBL document CHEMBL5033998, “Discovery of DDO-2213 as a Potent and Orally Bioavailable Inhibitor of the WDR5-Mixed Lineage Leukemia 1 Protein-Protein Interaction for the Treatment of MLL Fusion Leukemia” (J Med Chem, 2021).
Activity calls are given as the source filed them. The rule behind the calls is not given here.

Legend:
[1] = target: T1, N-lysine methyltransferase KMT5A (Homo sapiens, UniProt Q9NQR1); experiment: Inhibition of SET8 (unknown origin) assessed as effect on H4K20 methylation incubated for 30 mins by Alphascreen assay
T1 sequence (Q9NQR1 whole entry): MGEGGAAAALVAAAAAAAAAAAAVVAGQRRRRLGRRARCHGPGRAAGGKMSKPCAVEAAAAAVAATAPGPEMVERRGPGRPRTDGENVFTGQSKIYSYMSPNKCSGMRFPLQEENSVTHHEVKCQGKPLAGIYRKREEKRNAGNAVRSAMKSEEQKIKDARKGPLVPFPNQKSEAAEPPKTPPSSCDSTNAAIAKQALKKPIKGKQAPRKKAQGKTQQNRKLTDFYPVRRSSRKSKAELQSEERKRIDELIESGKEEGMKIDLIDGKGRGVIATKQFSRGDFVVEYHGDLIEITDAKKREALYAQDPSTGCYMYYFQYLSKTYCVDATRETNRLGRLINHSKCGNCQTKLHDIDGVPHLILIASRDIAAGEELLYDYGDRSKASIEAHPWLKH
Procedure, shortened: (§1)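 AlphaScreen: enzyme, SAM and compound mixed in 10 mM PBS for 30 min at room temperature; acceptor beads and substrate antibody added, 30 min at room temperature, then streptavidin donor beads; read on AlphaScreen reader.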

[2] = system: MV4-11; experiment: Antitumor activity against human MV4-11 cells xenografted in Balb/c nude mouse assessed as tumor weight inhibition at 80 mg/kg, po administered daily for 21 days relative to control; assay type: functional; conditions: MV4-11, po, 504 h
Procedure, shortened: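 MV4-11 flank xenografts (~5 × 10^6 cells) in female BALB/c nude mice, 6 per group; daily oral dosing (40, 80, 120 mg/kg) or saline vehicle for 21 days, then tumors excised and weighed.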

[3] = Toxicity in Balb/c nude mouse xenografted with human MV4-11 cells assessed as tolerability at 40 to 120 mg/kg, po administered daily for 21 days relative to control; assay type: organism-based; conditions: in vivo, 504 h
Procedure, shortened: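 Nude BALB/c females bearing MV4-11 xenografts, dosed orally each day for 21 days at 40, 80 or 120 mg/kg, saline vehicle controls (6 mice/group); body weight recorded every other day.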

[4] = Oral bioavailability in Sprague-Dawley rat at 10 mg/kg measured upto 24 hrs by LC-MS/MS analysis; assay type: ADME, organism-based; conditions: in vivo
Procedure, shortened: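 Bioavailability from paired rat groups (male SD, n = 3 each): 10 mg/kg oral vs 2 mg/kg i.v.; plasma sampled to 24 h and measured by LC-MS/MS.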

[5] = target: Histone-lysine N-methyltransferase 2A/WDR5 (Homo sapiens, UniProt P61964); experiment: Inhibition of MLL1-WDR5 (unknown origin) protein-protein interaction using Thr-FAM as probe by fluorescence polarization competition assay
Procedure, shortened: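 Competitive FP with WDR5 and 10mer-Thr-FAM probe in 100 mM KH2PO4, 25 mM KCl, 0.01% Triton X-100, pH 6.5; read at λex 485 ± 25 nm, λem 535 ± 25 nm. IC50 from three independent replicates ± SD.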

[6] = target: T2, Histone-lysine N-methyltransferase 2A (Homo sapiens, UniProt Q03164); experiment: Inhibition of MLL1 (unknown origin) histone methyltransferase activity assessed as inhibition of H3K4 methylation incubated for 30 mins by chemiluminescence assay
T2 sequence (Q03164 1-2718 limits assumed): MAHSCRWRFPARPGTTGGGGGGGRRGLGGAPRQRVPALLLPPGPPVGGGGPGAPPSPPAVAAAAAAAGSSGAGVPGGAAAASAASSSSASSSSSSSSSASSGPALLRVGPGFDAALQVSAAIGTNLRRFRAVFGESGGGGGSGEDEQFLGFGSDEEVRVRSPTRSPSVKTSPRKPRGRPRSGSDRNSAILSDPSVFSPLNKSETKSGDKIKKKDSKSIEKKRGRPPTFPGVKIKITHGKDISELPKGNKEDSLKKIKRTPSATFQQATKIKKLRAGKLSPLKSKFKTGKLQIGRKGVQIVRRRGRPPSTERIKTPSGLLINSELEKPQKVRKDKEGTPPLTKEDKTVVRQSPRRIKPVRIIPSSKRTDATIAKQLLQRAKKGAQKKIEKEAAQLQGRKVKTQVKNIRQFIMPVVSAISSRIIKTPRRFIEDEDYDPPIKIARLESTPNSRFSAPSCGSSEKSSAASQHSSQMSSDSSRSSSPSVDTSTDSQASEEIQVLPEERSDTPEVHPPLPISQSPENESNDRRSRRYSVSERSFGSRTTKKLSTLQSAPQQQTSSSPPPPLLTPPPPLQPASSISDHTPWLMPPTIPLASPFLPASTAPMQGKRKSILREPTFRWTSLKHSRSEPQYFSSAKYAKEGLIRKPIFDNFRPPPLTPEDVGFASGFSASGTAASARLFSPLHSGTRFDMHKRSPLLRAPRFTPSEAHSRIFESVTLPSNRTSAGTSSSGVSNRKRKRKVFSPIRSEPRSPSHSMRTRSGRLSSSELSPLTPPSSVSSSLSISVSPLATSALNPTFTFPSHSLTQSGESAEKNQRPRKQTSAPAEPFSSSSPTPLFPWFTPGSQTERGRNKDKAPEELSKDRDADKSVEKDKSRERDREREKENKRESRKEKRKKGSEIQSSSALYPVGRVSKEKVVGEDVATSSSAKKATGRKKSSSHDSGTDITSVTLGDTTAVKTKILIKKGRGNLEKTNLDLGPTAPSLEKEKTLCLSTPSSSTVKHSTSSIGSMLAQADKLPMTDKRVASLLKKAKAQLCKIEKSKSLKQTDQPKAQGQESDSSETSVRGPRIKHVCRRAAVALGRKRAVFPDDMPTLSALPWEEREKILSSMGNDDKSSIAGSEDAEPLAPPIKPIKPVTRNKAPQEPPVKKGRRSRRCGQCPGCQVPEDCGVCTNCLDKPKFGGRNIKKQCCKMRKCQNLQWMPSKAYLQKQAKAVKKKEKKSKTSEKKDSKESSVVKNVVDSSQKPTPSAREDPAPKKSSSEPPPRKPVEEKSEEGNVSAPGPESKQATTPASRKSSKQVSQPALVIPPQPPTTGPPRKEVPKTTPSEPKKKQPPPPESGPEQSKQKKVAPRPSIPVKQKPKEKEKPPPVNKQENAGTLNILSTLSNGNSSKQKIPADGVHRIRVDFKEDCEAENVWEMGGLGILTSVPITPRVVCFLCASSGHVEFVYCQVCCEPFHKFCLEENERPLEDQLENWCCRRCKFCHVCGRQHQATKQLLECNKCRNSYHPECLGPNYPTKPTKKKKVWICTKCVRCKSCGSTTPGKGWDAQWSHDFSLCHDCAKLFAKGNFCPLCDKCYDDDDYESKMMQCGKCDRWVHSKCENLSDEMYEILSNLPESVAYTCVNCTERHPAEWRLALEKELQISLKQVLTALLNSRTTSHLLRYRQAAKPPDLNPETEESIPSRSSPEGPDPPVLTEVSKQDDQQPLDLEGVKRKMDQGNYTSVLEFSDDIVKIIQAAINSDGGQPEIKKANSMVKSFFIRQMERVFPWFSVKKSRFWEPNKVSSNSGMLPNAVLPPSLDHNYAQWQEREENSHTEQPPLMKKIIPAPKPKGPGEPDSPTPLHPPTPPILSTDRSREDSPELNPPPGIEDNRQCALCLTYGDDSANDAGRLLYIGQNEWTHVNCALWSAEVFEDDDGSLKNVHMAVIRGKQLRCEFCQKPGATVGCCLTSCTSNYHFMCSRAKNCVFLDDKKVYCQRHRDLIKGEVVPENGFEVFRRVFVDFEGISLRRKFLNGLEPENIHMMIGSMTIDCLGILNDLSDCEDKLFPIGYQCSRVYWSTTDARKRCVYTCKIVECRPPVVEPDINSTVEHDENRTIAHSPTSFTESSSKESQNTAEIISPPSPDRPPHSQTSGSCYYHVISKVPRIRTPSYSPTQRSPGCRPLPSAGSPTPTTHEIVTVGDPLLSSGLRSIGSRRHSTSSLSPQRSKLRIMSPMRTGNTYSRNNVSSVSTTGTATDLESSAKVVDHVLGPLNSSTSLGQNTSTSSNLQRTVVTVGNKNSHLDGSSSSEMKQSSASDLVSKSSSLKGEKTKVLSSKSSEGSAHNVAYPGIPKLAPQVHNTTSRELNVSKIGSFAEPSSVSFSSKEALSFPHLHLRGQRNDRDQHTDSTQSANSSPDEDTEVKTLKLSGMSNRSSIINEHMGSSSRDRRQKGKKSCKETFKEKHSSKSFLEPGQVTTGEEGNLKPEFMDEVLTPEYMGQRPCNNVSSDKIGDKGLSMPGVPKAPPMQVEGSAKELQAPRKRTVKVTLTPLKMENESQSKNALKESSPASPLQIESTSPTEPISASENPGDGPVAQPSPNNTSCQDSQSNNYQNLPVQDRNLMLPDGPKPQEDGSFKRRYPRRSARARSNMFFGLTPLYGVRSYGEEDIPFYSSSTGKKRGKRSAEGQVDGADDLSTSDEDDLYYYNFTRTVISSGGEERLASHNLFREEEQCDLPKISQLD
T2 sequence (Q03164 2719-3969 limits assumed): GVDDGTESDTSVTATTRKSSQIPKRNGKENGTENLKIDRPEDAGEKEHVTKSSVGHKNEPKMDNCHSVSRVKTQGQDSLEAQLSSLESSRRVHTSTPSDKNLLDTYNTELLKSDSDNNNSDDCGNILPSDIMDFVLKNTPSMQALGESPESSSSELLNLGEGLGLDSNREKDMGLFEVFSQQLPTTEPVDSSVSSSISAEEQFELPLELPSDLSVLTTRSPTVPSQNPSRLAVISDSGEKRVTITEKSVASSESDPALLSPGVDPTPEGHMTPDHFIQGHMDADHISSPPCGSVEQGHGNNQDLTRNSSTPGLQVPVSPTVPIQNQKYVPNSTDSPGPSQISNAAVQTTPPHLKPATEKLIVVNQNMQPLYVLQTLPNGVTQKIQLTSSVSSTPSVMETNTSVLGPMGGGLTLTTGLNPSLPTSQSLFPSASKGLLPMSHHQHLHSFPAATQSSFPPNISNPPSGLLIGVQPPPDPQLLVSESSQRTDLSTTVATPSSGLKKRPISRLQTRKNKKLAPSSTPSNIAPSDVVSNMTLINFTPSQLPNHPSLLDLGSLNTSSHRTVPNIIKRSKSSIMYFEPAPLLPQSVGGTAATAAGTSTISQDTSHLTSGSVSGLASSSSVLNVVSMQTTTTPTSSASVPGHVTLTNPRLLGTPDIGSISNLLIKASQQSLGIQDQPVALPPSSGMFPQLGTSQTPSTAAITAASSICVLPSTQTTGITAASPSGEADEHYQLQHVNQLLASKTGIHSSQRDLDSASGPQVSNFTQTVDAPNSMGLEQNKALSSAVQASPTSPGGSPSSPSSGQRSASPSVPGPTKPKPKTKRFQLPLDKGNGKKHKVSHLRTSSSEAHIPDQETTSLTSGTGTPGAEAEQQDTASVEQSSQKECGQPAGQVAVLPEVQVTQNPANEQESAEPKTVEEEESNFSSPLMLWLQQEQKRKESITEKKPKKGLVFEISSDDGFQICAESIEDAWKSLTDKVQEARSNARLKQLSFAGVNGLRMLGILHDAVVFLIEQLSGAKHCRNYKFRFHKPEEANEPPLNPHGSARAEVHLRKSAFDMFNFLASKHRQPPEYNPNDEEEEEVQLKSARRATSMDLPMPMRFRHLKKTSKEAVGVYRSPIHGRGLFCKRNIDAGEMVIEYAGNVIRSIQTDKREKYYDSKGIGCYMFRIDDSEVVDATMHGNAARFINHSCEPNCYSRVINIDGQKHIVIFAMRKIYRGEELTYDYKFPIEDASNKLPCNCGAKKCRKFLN

[7] = target: T2, Histone-lysine N-methyltransferase 2A; experiment: Inhibition of MLL1 (unknown origin) in human MV4-11 cells assessed as decrease in Meis1 mRNA level at 1 to 10 uM measured after 7 days by RT-PCR analysis; assay type: cell-based
Procedure, shortened: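 MV4-11 cells treated 7 days at 0, 1, 2.5, 5, 10 μM; total RNA extracted with TRIzol and Hoxa9/Meis1 transcripts measured by quantitative RT-PCR, in triplicate (n = 3); Student's t-tests.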

[8] = target: T3, Histone-lysine N-methyltransferase EHMT2 (Homo sapiens, UniProt Q96KQ7); experiment: Inhibition of G9a (unknown origin) assessed as effect on H3K9 methylation incubated for 30 mins by Alphascreen assay; procedure, shortened: as §1
T3 sequence (Q96KQ7 whole entry): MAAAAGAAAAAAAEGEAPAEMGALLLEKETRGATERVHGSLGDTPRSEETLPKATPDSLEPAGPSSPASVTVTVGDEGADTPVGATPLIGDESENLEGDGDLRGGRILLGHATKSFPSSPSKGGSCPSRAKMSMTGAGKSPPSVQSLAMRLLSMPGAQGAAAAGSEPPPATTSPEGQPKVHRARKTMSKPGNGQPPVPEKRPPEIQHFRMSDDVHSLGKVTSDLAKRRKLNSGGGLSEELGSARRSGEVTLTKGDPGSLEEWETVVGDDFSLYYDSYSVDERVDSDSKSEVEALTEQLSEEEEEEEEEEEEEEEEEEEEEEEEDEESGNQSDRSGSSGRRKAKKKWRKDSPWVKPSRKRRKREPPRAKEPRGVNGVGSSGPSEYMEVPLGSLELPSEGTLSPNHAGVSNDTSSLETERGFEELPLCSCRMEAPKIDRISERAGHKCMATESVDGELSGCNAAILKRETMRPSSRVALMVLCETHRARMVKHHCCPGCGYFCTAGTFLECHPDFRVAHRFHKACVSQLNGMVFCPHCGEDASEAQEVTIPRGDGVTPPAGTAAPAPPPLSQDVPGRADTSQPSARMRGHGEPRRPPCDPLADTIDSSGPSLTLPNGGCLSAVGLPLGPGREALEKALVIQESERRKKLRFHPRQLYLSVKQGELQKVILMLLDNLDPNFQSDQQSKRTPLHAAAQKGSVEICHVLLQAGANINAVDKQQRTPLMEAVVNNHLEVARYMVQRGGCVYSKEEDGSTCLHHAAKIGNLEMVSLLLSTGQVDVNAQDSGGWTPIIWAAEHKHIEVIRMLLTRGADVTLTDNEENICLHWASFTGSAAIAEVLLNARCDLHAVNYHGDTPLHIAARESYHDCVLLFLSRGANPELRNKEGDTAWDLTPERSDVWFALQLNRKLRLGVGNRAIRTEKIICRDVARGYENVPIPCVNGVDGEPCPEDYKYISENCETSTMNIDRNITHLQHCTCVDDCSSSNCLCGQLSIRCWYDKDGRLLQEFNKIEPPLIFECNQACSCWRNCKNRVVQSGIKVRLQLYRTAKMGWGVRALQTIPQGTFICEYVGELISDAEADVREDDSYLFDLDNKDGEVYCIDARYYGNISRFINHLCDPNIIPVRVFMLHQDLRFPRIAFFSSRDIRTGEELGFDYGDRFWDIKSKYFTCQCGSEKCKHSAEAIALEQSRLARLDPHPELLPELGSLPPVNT

[9] = system: MV4-11; experiment: Antitumor activity against human MV4-11 cells xenografted in Balb/c nude mouse assessed as tumor growth inhibition at 120 mg/kg, po administered daily for 21 days relative to control; assay type: functional; conditions: MV4-11, po, 504 h, time 21 day, read-out: TGI
Procedure, shortened: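 Female BALB/c nude mice (6–8 weeks) given ~5 × 10^6 MV4-11 cells in 0.2 mL PBS into the flank; at 100–150 mm3 randomized (6/group) to vehicle (0.9% saline) or 40, 80, 120 mg/kg oral (hydrochloride salt) daily for 21 days. Volume = length × width²/2 every other day; GI% = [1 − (TVt − TV0)/(CVt − CV0)] × 100%.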

- IC50 [1]: > 100000 nM
- bioavailability [4]: 82.1%
- IC50 [5]: 29 nM
- IC50 [6]: 780 nM
- inhibition [7]: Active
- IC50 [8]: > 100000 nM
Compound: CN1CCN(c2cc(F)c(-c3ccc(C(=O)N(C)C)cc3)cc2Nc2ncnc(Cl)c2N)CC1
- inhibition in vivo at 80 mg/kg [2]: 51.6%
- Activity [3]: Non-Toxic
- inhibition in vivo at 120 mg/kg [9]: 54.5%
